Measured values reported in ChEMBL document CHEMBL2390856, “Carbon-11 N-methyl alkylation of L-368,899 and in vivo PET imaging investigations for neural oxytocin receptors” (Bioorg Med Chem Lett, 2013).

Experiments:
[1] = Drug uptake in cynomolgus monkey muscle at 8.3 mCi, iv after 2 hrs by PET imaging analysis; type: ADME, organism-based, Macaca fascicularis, Muscle tissue; conditions: in vivo
Method in brief: (§1)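 One male cynomolgus monkey (8.91 kg) given an 8.3 mCi iv bolus of radiotracer. PET scan for 2 h from injection, with images summed. Time-activity curves were derived for choroid plexus, muscle and whole brain.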

[2] = Drug uptake in Sprague-Dawley rat pituitary gland at 500 uCi by PET imaging analysis; type: ADME, tissue-based; conditions: in vivo
[3] = test system: Muscle tissue; assay: Drug uptake in Sprague-Dawley rat muscle at 500 uCi by PET imaging analysis in presence of ornithine vasotocin; type: ADME, tissue-based; conditions: in vivo
Method in brief: (§2)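 Estradiol benzoate-primed Sprague-Dawley rats (10–12 μg sc in sesame oil, daily for 3 days). The peptide OT antagonist ornithine vasotocin (5 mg/kg) was injected 10 min before the radiotracer to block peripheral receptors. 500 μCi of tracer was injected 30 s into a 45 min emission scan.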

[4] = Drug uptake in Sprague-Dawley rat pituitary gland at 500 uCi by PET imaging analysis in presence of ornithine vasotocin; type: ADME; conditions: in vivo; method in brief: as §2
[5] = test system: Hypothalamus; assay: Drug uptake in Sprague-Dawley rat hypothalamus at 500 uCi after 10 mins by PET imaging analysis; type: ADME, tissue-based; conditions: in vivo
[6] = test system: Brain; assay: Drug uptake in Sprague-Dawley rat brain at 500 uCi by PET imaging analysis; type: ADME, tissue-based; conditions: in vivo
[7] = test system: Brain; assay: Drug uptake in Sprague-Dawley rat brain at 500 uCi after 10 mins by PET imaging analysis; type: ADME, tissue-based; conditions: in vivo
[8] = Drug uptake in Sprague-Dawley rat dorsal caudate nucleus at 500 uCi after 10 mins by PET imaging analysis; type: ADME, tissue-based; conditions: in vivo
[9] = test system: Brain; assay: Drug uptake in cynomolgus monkey brain at 8.3 mCi, iv after 2 hrs by PET imaging analysis; type: ADME, organism-based, Macaca fascicularis; conditions: in vivo; method in brief: as §1
[10] = Drug uptake in cynomolgus monkey choroid plexus at 8.3 mCi, iv after 2 hrs by PET imaging analysis; type: ADME, organism-based, Macaca fascicularis; conditions: in vivo; method in brief: as §1
[11] = Drug uptake in Sprague-Dawley rat amygdala at 500 uCi after 10 mins by PET imaging analysis; type: ADME, tissue-based; conditions: in vivo
[12] = Lipophilicity, log P of the compound at pH 7.4; type: physicochemical; conditions: buffer
[13] = target: Vasopressin V1a receptor (Rattus norvegicus, UniProt P30560); assay: Inhibition of rat liver V1a receptor
[14] = target: Vasopressin V2 receptor (Rattus norvegicus, UniProt Q00788); assay: Inhibition of rat kidney V2 receptor
[15] = Oral bioavailability in rat; type: ADME, organism-based; conditions: in vivo
[16] = Oral bioavailability in dog; type: ADME, organism-based, Canis lupus familiaris; conditions: in vivo
[17] = target: T1, Oxytocin receptor (Rattus norvegicus, UniProt P70536); assay: Inhibition of rat uterus OT receptor
T1 sequence (P70536 whole entry): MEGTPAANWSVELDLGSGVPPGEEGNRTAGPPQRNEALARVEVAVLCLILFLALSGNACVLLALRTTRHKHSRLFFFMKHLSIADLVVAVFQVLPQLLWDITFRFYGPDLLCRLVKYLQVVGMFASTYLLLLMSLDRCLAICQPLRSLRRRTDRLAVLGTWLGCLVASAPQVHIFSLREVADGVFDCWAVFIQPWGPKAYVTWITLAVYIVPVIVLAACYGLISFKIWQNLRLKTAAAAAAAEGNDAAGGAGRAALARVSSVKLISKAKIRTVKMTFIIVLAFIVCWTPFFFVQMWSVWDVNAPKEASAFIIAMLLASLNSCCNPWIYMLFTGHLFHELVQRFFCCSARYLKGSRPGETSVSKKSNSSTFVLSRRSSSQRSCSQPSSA

[18] = target: T2, Vasopressin V1b receptor (Homo sapiens, UniProt P47901); assay: Binding affinity to V1B receptor (unknown origin)
T2 sequence (P47901 whole entry): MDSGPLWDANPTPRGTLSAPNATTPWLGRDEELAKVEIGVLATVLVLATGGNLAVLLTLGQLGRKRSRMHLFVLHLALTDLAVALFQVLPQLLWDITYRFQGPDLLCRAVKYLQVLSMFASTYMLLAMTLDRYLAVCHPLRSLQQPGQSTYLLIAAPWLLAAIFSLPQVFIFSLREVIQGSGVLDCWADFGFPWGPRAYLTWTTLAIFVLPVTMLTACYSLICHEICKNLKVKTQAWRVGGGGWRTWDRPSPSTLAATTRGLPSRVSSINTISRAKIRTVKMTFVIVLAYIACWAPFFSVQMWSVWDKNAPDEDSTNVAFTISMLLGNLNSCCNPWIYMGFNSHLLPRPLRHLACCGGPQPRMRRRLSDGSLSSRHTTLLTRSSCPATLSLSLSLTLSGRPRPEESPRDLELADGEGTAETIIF
Method in brief: (§3)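 Ki values in nM from human receptor binding assays run by the NIMH Psychoactive Drug Screening Program.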

[19] = target: T3, Oxytocin receptor (Homo sapiens, UniProt P30559); assay: Binding affinity to human OT receptor; method in brief: as §3
T3 sequence (P30559 whole entry): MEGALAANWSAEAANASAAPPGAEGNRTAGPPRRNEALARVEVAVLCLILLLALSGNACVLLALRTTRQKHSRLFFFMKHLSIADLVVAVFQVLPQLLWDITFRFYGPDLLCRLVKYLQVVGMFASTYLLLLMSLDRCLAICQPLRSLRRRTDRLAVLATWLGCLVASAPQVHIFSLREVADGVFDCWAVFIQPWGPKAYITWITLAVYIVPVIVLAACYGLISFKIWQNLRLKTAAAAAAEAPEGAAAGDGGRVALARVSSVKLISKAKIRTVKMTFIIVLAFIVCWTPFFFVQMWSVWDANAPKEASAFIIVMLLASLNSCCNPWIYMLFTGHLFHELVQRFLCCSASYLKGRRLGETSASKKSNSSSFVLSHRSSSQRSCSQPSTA

[20] = target: Vasopressin V2 receptor (Homo sapiens, UniProt P30518); assay: Binding affinity to human V2 receptor; method in brief: as §3
[21] = target: Vasopressin V1a receptor (Homo sapiens, UniProt P37288); assay: Binding affinity to human liver V1A receptor
Vasopressin V1a receptor (Homo sapiens, UniProt P37288), sequence (P37288 whole entry): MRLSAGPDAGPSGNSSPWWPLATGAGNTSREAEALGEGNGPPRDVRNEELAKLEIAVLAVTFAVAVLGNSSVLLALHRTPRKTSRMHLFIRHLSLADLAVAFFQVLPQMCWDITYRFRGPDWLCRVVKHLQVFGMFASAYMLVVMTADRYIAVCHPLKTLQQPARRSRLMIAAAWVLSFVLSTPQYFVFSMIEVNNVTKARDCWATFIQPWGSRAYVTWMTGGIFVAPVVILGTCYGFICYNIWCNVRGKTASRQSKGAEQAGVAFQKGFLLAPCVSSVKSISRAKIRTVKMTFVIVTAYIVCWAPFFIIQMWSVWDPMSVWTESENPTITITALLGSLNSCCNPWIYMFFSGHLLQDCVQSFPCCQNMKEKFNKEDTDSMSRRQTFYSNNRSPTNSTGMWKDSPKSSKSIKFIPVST

Vasopressin V2 receptor (Rattus norvegicus, UniProt Q00788), sequence (Q00788 whole entry): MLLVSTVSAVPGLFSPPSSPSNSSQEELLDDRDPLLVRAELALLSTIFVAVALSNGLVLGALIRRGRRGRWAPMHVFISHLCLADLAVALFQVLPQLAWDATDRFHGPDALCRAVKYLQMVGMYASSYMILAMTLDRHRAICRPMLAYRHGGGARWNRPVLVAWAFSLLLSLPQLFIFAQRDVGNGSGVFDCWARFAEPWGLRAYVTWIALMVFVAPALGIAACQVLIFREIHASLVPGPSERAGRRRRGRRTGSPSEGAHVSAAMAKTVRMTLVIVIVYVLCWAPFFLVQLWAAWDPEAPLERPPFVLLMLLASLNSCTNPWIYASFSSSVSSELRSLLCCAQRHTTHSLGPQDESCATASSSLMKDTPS
Vasopressin V1a receptor (Rattus norvegicus, UniProt P30560), sequence (P30560 whole entry): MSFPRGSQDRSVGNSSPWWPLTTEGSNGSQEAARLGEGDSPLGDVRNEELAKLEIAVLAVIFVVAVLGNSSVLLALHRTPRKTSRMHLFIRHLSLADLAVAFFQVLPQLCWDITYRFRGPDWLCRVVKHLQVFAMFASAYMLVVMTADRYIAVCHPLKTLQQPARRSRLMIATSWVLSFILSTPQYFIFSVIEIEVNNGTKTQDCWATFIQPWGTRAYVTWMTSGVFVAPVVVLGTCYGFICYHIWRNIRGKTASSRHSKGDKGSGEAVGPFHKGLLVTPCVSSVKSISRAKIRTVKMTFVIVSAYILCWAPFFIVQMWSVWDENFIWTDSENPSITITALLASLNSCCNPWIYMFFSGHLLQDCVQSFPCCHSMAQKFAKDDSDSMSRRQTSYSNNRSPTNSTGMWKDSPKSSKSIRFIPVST
Vasopressin V2 receptor (Homo sapiens, UniProt P30518), sequence (P30518 whole entry): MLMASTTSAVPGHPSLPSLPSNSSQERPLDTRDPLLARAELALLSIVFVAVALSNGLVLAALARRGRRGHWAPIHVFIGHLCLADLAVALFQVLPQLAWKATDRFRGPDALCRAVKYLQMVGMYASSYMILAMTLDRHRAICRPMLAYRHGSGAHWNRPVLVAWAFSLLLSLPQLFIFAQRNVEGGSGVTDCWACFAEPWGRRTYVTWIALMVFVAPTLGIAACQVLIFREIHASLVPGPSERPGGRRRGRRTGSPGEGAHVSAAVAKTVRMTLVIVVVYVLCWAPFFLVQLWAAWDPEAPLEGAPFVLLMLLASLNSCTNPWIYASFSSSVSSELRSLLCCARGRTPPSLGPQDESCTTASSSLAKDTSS

SMILES: Cc1ccccc1N1CCN(S(=O)(=O)C[C@]23CC[C@H](C[C@@H]2NC(=O)[C@H](CCS(C)(=O)=O)N[11CH3])C3(C)C)CC1
- Drug uptake [1]: Active
- Drug uptake [2]: Active
- Drug uptake [3]: Active
- Drug uptake [4]: Active
- Drug uptake [5]: Active
- Drug uptake [6]: Active
- Drug uptake [7]: Active
- Drug uptake [8]: Active
- Drug uptake [9]: Not Active
- Drug uptake [10]: Active
- Drug uptake [11]: Active
- logD [12]: 2.62

SMILES: Cc1ccccc1N1CCN(S(=O)(=O)C[C@]23CC[C@H](C[C@@H]2NC(=O)[C@@H](N)CCS(C)(=O)=O)C3(C)C)CC1
- IC50 [13]: 370 nM
- IC50 [14]: 570 nM
- bioavailability [15]: 17%
- bioavailability [16]: 17%
- IC50 [17]: 8.9 nM

SMILES: CN[C@@H](CCS(C)(=O)=O)C(=O)N[C@H]1C[C@H]2CC[C@]1(CS(=O)(=O)N1CCN(c3ccccc3C)CC1)C2(C)C
- Ki [18]: 1300 nM
- IC50 [13]: 320 nM
- IC50 [14]: 350 nM
- Ki [19]: 5.2 nM
- Ki [20]: 181 nM
- Ki [21]: 620 nM
- IC50 [17]: 9.2 nM
